The text below walks through data of ChEMBL document CHEMBL1121902 (J Med Chem, 1981).

Data set [1] relates to Canis familiaris. Description: Compound was tested for its ability to block isoproterenol-induced vasodilation in anesthetized dogs. Particulars: Canis lupus familiaris, read-out: pA2 app (converted).
Data set [2] is filed under the species Canis familiaris. Description: Vasodilator potency relative to propranolol. The data set is classed as functional, Canis lupus familiaris. The essentials: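 Anesthetized mongrel dogs with a vascularly isolated, pump-perfused hindlimb at constant blood flow; the read-out is the fall in perfusion pressure. Bolus intraarterial injections in isotonic saline into the perfusion system, lowest doses first, compound order randomized at each level; four dogs. Dose to lower pressure 55 mmHg determined.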

The test system of data set [3] is Canis familiaris. In words: Compound was tested for its ability to block isoproterenol-induced contractile force in anesthetized dogs. To be noted: Canis lupus familiaris, read-out: pA2 app (converted).
The nature of data set [4]: Beta adrenergic receptor antagonist potency relative to propranolol. The data set is classed as functional. The essentials:
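Pentobarbital-anesthetized mongrel dogs. Isoproterenol dose-response curves (heart rate, contractile force, femoral artery flow) repeated after cumulative doses of 10, 100 and 1000 µg/kg of racemic hydrochloride in isotonic saline. Apparent pA2 taken from the curve shifts. […] One compound per dog, four dogs each.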

Data set [5] in a line: Partition coefficient (logD7.4). In kind it is physicochemical. To be noted: octanol/water, pH 7.4. The essentials: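 Distribution between 1-octanol and 0.16 M pH 7.4 phosphate buffer (mutually presaturated). Compound at 10^-4 M in buffer was shaken 15 min with an equal volume of octanol, then centrifuged 10 min. Run in triplicate.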
Data set [6] relates to Canis familiaris. In words: Concentration required to decrease hindlimb perfusion pressure(55 mmHg) in anesthetized dogs after intra arterial administration. The data set is classed as functional, Canis lupus familiaris, Artery. The essentials:
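Anesthetized mongrel dogs, vascularly isolated pump-perfused hindlimb held at constant blood flow. Vascular resistance was read as change in perfusion pressure. Bolus intraarterial injections into the perfusion circuit, drugs in isotonic saline, rising doses with compound order randomized at each level. Dose to lower perfusion pressure by 55 mmHg was taken. Four dogs, mean ± SE.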

The subject of data set [7] is Canis familiaris. Description: Compound was tested for its ability to block isoproterenol-induced increases in heart rate(HR) in anesthetized dogs. To be noted: Canis lupus familiaris, read-out: pA2 app (converted).

Counter-ions that a name gives are not always drawn.

Take `CC(C)NCC(O)COc1cc(O)cc2ccccc12` (stereo not given): the Kb in data set [1] is 58.9 nM; in data set [3], 107 nM; in data set [7], 288 nM. In addition, the Relative potency in data set [2] amounted to 0.06; in data set [4] it was 0.16. In addition, in data set [5], the logD amounted to 0.57. Also, in data set [6], the Dose came out at 10 mg.
`CC(C)NCC(O)COc1c(O)ccc2ccccc12` (stereo not given): the Kb was 468 nM in data set [1], 646 nM in data set [3] and 1350 nM in data set [7]. Moreover, the Relative potency was found to be 1.07 in data set [2] and 0.03 in data set [4]. In data set [5], this molecule had a pH-dependent lipophilicity (logD) of 1.66. In addition, the Dose in data set [6] came to 0.52 mg.
Regarding `CC(C)NCC(O)COc1cccc2cccc(O)c12` (stereo not given), the Kb in data set [1] was 55 nM; in data set [3] it was 155 nM; in data set [7] it was 229 nM. Also, the Relative potency in data set [2] is 0.94; in data set [4] it was 0.17. In data set [5], this molecule came in with a logD of 1.4. Besides, the Dose in data set [6] amounted to 0.58 mg.
With `CC(C)NCC(O)COc1cccc2cc(O)ccc12` (stereo not given), the Kb was 4.47 nM in data set [1], 4.37 nM in data set [3] and 9.77 nM in data set [7]. Also, the Relative potency in data set [2] was 0.22; in data set [4], 3.82. Besides, the logD in data set [5] worked out at 0.46. In addition, in data set [6], the Dose is 2.45 mg.
For `CC(C)NCC(O)COc1cccc2ccc(O)cc12` (stereo not given), the Kb in data set [1] is 26.3 nM; in data set [3] it was 17.4 nM; in data set [7] it was 56.2 nM. Also, the Relative potency in data set [2] was 0.2; in data set [4] it was 0.95. In data set [5], the logD amounted to 0.62. Moreover, the Dose in data set [6] is listed as 2.8 mg.
In turn, `CC(C)NCC(O)COc1cccc2ccccc12` (stereo not given) [PROPRANOLOL] yielded a Dose in data set [6] of 0.55 mg.
For `CC(C)NCC(O)COc1cccc2c(O)cccc12` (stereo not given), the Kb in data set [1] is 20.9 nM; in data set [3] it was 32.4 nM; in data set [7], 75.9 nM. Besides, the Relative potency in data set [2] came out at 0.28; in data set [4] it was 0.56. Also, the logD in data set [5] amounted to 0.56. The Dose in data set [6] is reported as 1.95 mg.
`CC(C)NCC(O)COc1ccc(O)c2ccccc12` (stereo not given) [4-HYDROXYPROPRANOLOL SULFATE]: the values for the Kb in data set [1], in data set [3] and in data set [7] were 31.6 nM, 28.8 nM and 45.7 nM, respectively. Moreover, the Relative potency in data set [2] amounted to 0.13; in data set [4], 0.77. Moreover, the logD in data set [5] is 0.53. The molecule further showed a Dose in data set [6] of 4.35 mg.

A word on the logD: it is lipophilicity at a set pH, counting ionised and neutral species. The low end stands for lower lipophilicity, the high end for higher lipophilicity.
